Results reported in ChEMBL document CHEMBL1153789, “The methoxylated flavones eupatorin and cirsiliol induce CYP1 enzyme expression in MCF7 cells” (J Nat Prod, 2009).
The source made the active and inactive calls. The rule behind the calls is not given here.

Experiments:
Assay type in all cases: functional, cell-based
MCF7 [1] = assay: Antiproliferative activity in human MCF7 cells at 1.5 uM after 96 hrs by MTT assay
MCF7 [2] = assay: Induction of CYP1B1 expression in human MCF7 cells at 10 nM after 24 hrs by 7-ethoxyresorufin-O-deethelase assay
Outline: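 MCF7 cells were exposed for 24 h to 0.31, 0.625, 1.25 or 2.5 µM flavone, with 10 nM TCDD as positive control and 0.1% DMSO as negative control. CYP1 activity was read by 7-ethoxyresorufin-O-deethylation (EROD), which is mainly CYP1A1-selective, though CYP1B1 may contribute. The time course used 2.5 µM. Three replicates.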

MCF7 [3] = assay: Induction of CYP1A1 expression in human MCF7 cells at 0.5 uM to 10 uM after 24 hrs by RT PCR and DNA electrophoresis
MCF7 [4] = assay: Induction of CYP1A1 expression in human MCF7 cells at 5 uM after 24 hrs by RT PCR
Outline: (§1)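 MCF7 cells treated 24 h (0, 1.25, 2.5, 5 µM; 10 nM TCDD reference); RT-PCR for CYP1A1, CYP1B1 and β-actin, primers per Döhr et al.; band intensities normalized to β-actin, semiquantitative; gels representative of three individual experiments.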

MCF7 [5] = assay: Induction of CYP1B1 expression in human MCF7 cells at 1.25 uM after 24 hrs by RT PCR; outline: as §1
MCF7 [6] = assay: Antiproliferative activity in human MCF7 cells after 96 hrs by MTT assay in presence of acacetin
MCF7 [7] = assay: Induction of CYP1B1 expression in human MCF7 cells at 5 uM after 24 hrs by RT PCR; outline: as §1
MCF7 [8] = assay: Induction of CYP1A1 expression in human MCF7 cells at 2.5 uM after 24 hrs by RT PCR; outline: as §1
MCF7 [9] = assay: Antiproliferative activity in human MCF7 cells after 96 hrs by MTT assay; conditions: MCF7, 96 h
MCF7 [10] = assay: Induction of CYP1A1 expression in human MCF7 cells after 24 hrs by 7-ethoxyresorufin-O-deethelase assay
Outline: (§2)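 EROD (7-ethoxyresorufin-O-deethylase) activity in MCF7 cells after 24 h exposure to 0.31, 0.625, 1.25, 2.5 µM flavone; 10 nM TCDD positive control, 0.1% DMSO negative control; three replicates. Read-out reflects mainly CYP1A1, with possible CYP1B1 contribution.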

MCF7 [11] = assay: Induction of CYP1B1 expression in human MCF7 cells after 24 hrs by 7-ethoxyresorufin-O-deethelase assay; outline: as §2

**Q.** `COc1ccc(-c2cc(=O)c3c(O)cc(O)cc3o2)cc1` was tested. Which Activity (MCF7 [1]) did it give?
**A.** inactive

**Q.** How did the Activity (MCF7 [2]) turn out when `Clc1cc2c(cc1Cl)Oc1cc(Cl)c(Cl)cc1O2` was run?
**A.** Active

**Q.** `O=c1c(O)c(-c2ccc(O)c(O)c2)oc2cc(O)cc(O)c12` was tested. Which Activity (MCF7 [3]) did it give?
**A.** Active

**Q.** How did the Activity (MCF7 [3]) turn out when `O=c1c(O)c(-c2ccc(O)cc2)oc2cc(O)cc(O)c12` was run?
**A.** inactive

**Q.** For `COc1cc2oc(-c3ccc(O)c(O)c3)cc(=O)c2c(O)c1OC` [CIRSILIOL], which Activity (MCF7 [4]) is on record?
**A.** inactive

**Q.** And the Activity (MCF7 [5])?
**A.** Active

**Q.** And the IC25 (MCF7 [6]; MCF7, 96 h)?
**A.** 5 µM

**Q.** What about the IC50 (MCF7 [6]; MCF7, 96 h) of the same molecule?
**A.** 15 µM

**Q.** What about the Activity (MCF7 [7]) of the same molecule?
**A.** Active

**Q.** And the Activity (MCF7 [8])?
**A.** Active

**Q.** What about the IC25 (MCF7 [9]) of the same molecule?
**A.** 0.5 µM

**Q.** And the IC50 (MCF7 [9])?
**A.** 8 µM

**Q.** `COc1ccc(-c2cc(=O)c3c(O)c(OC)c(OC)cc3o2)cc1O` [EUPATORIN] was tested. Which Activity (MCF7 [4]) did it give?
**A.** Active

**Q.** And the Activity (MCF7 [10])?
**A.** Dose-dependent effect

**Q.** And the Activity (MCF7 [11])?
**A.** Dose-dependent effect

**Q.** And the Activity (MCF7 [6])?
**A.** inactive

**Q.** And the Activity (MCF7 [7])?
**A.** Active

**Q.** And the IC50 (MCF7 [9])?
**A.** 7 µM
